Key:
[1] = CD spectroscopy of conformational transition in phosphate buffer; format: physicochemical; details: 10 μM peptide, 10 mM sodium phosphate pH 7.4, 25°C; for appearance of the solution at 48–72 h of incubation: agitation; for kinetics of conformational transition by CD, in words: agitation 200 rev./min
In short: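 HFIP-treated peptide films were dissolved in 60 mM NaOH, diluted with water, sonicated 1 min, then diluted with 20 mM sodium phosphate (pH 7.4) to 10 μM. Samples were incubated at 25°C with orbital agitation at 200 rev./min. CD spectra (190–260 nm, 1-mm path) were taken every 2 h for 12 h, then at 24, 48 and 72 h, and background-subtracted. Three independent experiments were run.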

[2] = test system: rat primary hippocampal neurons; experiment: Dendritic spine morphology, DiI staining; format: cell-based; details: for induction of dendritic varicosities: 3 μM peptide, 72 h
[3] = Electron microscopy of fibril formation in phosphate buffer; format: physicochemical; details: sodium phosphate pH 7.4, 25°C, 96 h
In short: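 HFIP-treated peptide was dissolved in 60 mM NaOH, sonicated and diluted in sodium phosphate (pH 7.4). It was incubated at 25°C with orbital agitation at 200 rev./min. Aliquots were applied to glow-discharged carbon-coated Formvar grids for 20 min, fixed in 2.5% glutaraldehyde for 4 min, stained with 1% uranyl acetate for 3 min, air-dried and imaged by TEM. Three independent experiments were run.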

[4] = CD spectroscopy of conformational transition in DMEM; format: physicochemical; details: 10 μM peptide, 37°C
In short: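 Peptide was dissolved in 60 mM NaOH, diluted into cell culture medium and sonicated 1 min. It was then incubated at 10 μM in DMEM without serum or cells at 37°C. Conformation was followed by CD periodically over several days.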

[5] = Electron microscopy of fibril formation in DMEM; format: physicochemical; details: 10 μM peptide, 37°C
In short: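 Peptide was dissolved in 60 mM NaOH, diluted into cell culture medium and sonicated 1 min. It was then incubated at 10 μM in DMEM without serum or cells at 37°C. Morphology was examined by electron microscopy periodically over several days, including 24 and 48 h.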

| Substance | appearance of the solution at 48–72 h of incubation [1] | induction of dendritic varicosities [2] | kinetics of conformational transition by CD, in words [1] | time by which the fibrillation process appeared complete (electron microscopy) [5] | other results |
| --- | --- | --- | --- | --- | --- |
| [Met(O2)^35]Aβ40 [Aβ40-sulfone] | free of particulate material or precipitates |  |  |  |  |
| [Met(O)^35]-Aβ42 [Aβ42-sulfoxide] |  | little induction of varicosities | did not change during the first 24 h |  |  |
| [Met(O)^35]Aβ40 [Aβ40-sulfoxide] | free of particulate material or precipitates |  |  |  | abundance of fibrils by electron microscopy [3]: scarce relative to those of WT Aβ40 or Aβ40-sulfone; kinetics of conformational transition by CD in medium, in words [4]: somewhat slower |
| [Met(O2)^35]Aβ42 [Aβ42-sulfone] |  | abundant varicosities | behaved similarly to WT Aβ42 | ≤ 24 h |  |
| Aβ42: Aβ (amyloid β-protein) comprising 42 amino acids, wild-type |  | abundant varicosities |  | ≤ 24 h | effect at 10 μM in the dendritic spine assay ([2]; 10 μM peptide, initial experiments): overt cell death |
